As usually defined, the EC50 is the concentration at which the effect is half-maximal.

These results are taken from PubChem BioAssay AID809 (SRMLSC, 2007).

Each structure is given as a SMILES string. Activity calls are given as the source filed them.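 The calls were made as follows: active = EC50 for reversing nicotinamide-shortened yeast lifespan at or below a set limit; inactive = EC50 above that limit.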

This test deals with S. cerevisiae DeaD BB579, nicotinamide rescue growth, OD615 48 h. The test is described as follows: rescue of nicotinamide-suppressed growth of yeast BB579, dose response, yeast lifespan extension project, S. cerevisiae (AID 809). The gist of the method:
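Assay system: Saccharomyces cerevisiae DeaD strain BB579, log-phase cells; Medium: CSMM-D glucose restrictive medium; Dosing: compounds from 0.078 to 10 µM final, 0.5% DMSO; Times: 4 h pre-incubation, 48 h exposure at 30 °C; Technique: optical density at 615 nm (absorbance); Evaluation: culture saturation density reflecting mother-cell replicative lifespan.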

With `O=C1CC(c2ccc(F)cc2)CC(O)=C1C=NCCN1CCN(C(=O)Nc2ccccc2)CC1` (centres undefined), the EC50 was 7.09 µM. `Cn1c(=O)c(=O)n(C)c2cc(S(=O)(=O)N3CCN(Cc4ccccc4)CC3)ccc21`: the EC50 is > 10 µM (inactive). For the compound `CNC(=O)/C(C#N)=C/c1c(F)cccc1Cl`, the EC50 was 7.85 µM. To `CCCCn1c(/N=C/c2ccccc2NS(=O)(=O)c2ccc(C)cc2)nc2ccccc21` belongs 3.53 µM; to `COc1ccc(N(C)C(=S)Nc2ccc3nc(C)c(C)nc3c2)cc1`, > 10 µM (inactive). Take `O=c1c2ccccc2nc(-c2cccc(Cl)c2)n1O`: the concentration giving a half-maximal response (EC50) is below 0.078 µM.

Turning to `Cn1c(=O)c2c(nc(Br)n2Cc2ccc3ccccc3c2)n(C)c1=O`, the EC50 was > 10 µM (inactive). To `CN(C)c1ccc(S(=O)(=O)c2ccc(Cl)cc2)cc1` belongs > 10 µM (inactive); to `CCn1c(/C=N/c2nc3ccccc3n2C)nc2ccccc21`, > 10 µM (inactive); to `O=C(Nc1cccc(Cl)c1)c1ccc2c(=O)n3c(nc2c1)CCCCC3`, 6.59 µM. To `CC(C)(C)C(=O)/C(=C/c1cccc([N+](=O)[O-])c1)n1cncn1` belongs 3.73 µM; to `Cc1ccccc1NC(=O)c1ccccc1`, > 10 µM (inactive); to `CCOC(=O)C(=Cc1ccc(F)cc1)C(=O)OCC`, 6.7 µM. Regarding `CCNCCNC(=O)c1c(O)c2cccc3c2n(c1=O)CCC3`, the EC50 was 6.32 µM.

For `Cc1ccc(C(=O)c2no[n+]([O-])c2C(=O)c2ccc(C)cc2)cc1`, the EC50 is > 10 µM (inactive). To `Cc1cccc(NC(=O)c2c(O)c3cccc4c3n(c2=O)CCC4)n1` belongs 6.87 µM; to `Cc1[nH]nc2nc3c(c(OC(=O)c4ccccc4)c12)c(=O)n(C)c(=O)n3C`, 1.75 µM. On to `CC(C)n1c(-c2ccccc2F)n[nH]c1=S`, for which the EC50 was > 10 µM (inactive).

For `CCCc1nc2c(c(=O)c3ccccc3n2C)c(=O)n1C1CCCCCC1`, the EC50 was > 10 µM (inactive). To `CCOC(=O)c1[nH]nc(C(=O)c2ccc(Br)cc2)c1O` belongs 5.89 µM; to `CCCC(=O)Nc1ccccc1Sc1ncnc2scc(-c3ccccc3)c12`, > 10 µM (inactive); to `COc1ccccc1CNC(=O)C(CCSC)NS(=O)(=O)c1ccc2c(c1)oc(=O)n2C` (centres undefined), > 10 µM (inactive). To `O=C1C=CCC(/C=C/c2ccccc2)O1` (centres undefined) belongs > 10 µM (inactive); to `CC(=NCCc1c(C)[nH]c2ccc(C)cc12)C1=C(O)CC(c2ccccc2)CC1=O` (centres undefined), 7.69 µM. In the case of `O=C1Nc2cc(Cl)c(Cl)cc2N(O)N1c1cc(Cl)cc(Cl)c1`, the EC50 was > 10 µM (inactive). The result for `Cc1ccccc1OC(=O)n1c(=S)oc2cc(Cl)ccc21` reads 6.59 µM; that for `CC(C)c1ccc2occ(-c3nn[nH]n3)c(=O)c2c1`, 6.44 µM; that for `Cc1cccc(N2C(=O)C(Oc3ccc(Cl)cc3Cl)C2C=O)c1C` (centres undefined), 6.52 µM. For `Cc1cc(C)nc(SCc2cc(=O)c(OC(=O)c3ccc(Br)o3)co2)n1`, the EC50 was 3.26 µM. In the case of `Cc1ccc(NC(=O)CN2CCN(CCN=CC3=C(O)CC(c4ccccc4)CC3=O)CC2)cc1` (centres undefined), the EC50 is 9.58 µM. Consider `Cc1oc2c(c(=O)c1C)C(=O)CC(c1ccccc1)C2` (centres undefined), for which the EC50 is 7.82 µM. To `Cc1ccc(/C(O)=C2\C(=O)C(=O)N(c3cc(C)on3)C2c2cccc(Cl)c2)cc1` (centres undefined) belongs 9.72 µM; to `Cc1ccc(/C=C/C(=O)C2C(=O)c3ccccc3C2=O)cc1`, 8.56 µM. The result for `O=C(Nc1nc2ccccc2n1CCN1CCOCC1)c1cn(-c2ccccc2)nc1-c1ccccc1` reads > 10 µM (inactive); that for `COC(=O)C1=C(C(=O)OC)SC(=C2C(=S)C(C)(C)N(C(=O)C(C)C)c3ccccc32)S1`, > 10 µM (inactive); that for `Oc1ccc(NCc2ccccc2OCc2ccccc2F)cc1`, > 10 µM (inactive). On to `O=c1[nH]c2ccccc2nc1C(Cl)c1ccccc1` (centres undefined), for which the EC50 is 9.79 µM. The result for `CC(C)OCCCNS(=O)(=O)c1ccc2ccccc2c1` reads > 10 µM (inactive). Regarding `O=C1c2ccccc2C(Nc2ccc3c(c2)OCCO3)N1c1ccccn1` (centres undefined), the EC50 was > 10 µM (inactive). Turning to `COc1ccc(/C(O)=C/C(=O)C(=O)Nc2c(C)n(C)n(-c3ccccc3)c2=O)cc1`, the EC50 is 5.85 µM. To `CCOC(=O)C1=C(N)OC2=C(C(=O)CCC2)C1c1sccc1C` (centres undefined) belongs 9.37 µM.

`O=C1c2ccccc2-c2onc3c(Oc4ccccc4)cc(O)c1c23`: the EC50 is 6.05 µM. On to `Cc1ccc(C(=O)C2C(=O)c3ccccc3C2=O)cc1`, for which the EC50 was 3.68 µM. To `Cc1cc(C)nc(SCc2cc(=O)c(OC(=O)c3ccco3)co2)n1` belongs > 10 µM (inactive); to `CCc1nnc(NC(=O)c2cccc(S(=O)(=O)N(C)c3ccccc3)c2)s1`, > 10 µM (inactive).

`COc1cc(OC)cc(-c2nc3ccccc3c(=O)n2OC(=O)c2ccc(C)c(C)c2)c1`: the EC50 is 8.74 µM. The result for `O=C(N/N=C/c1ccc(F)cc1)c1c(O)c2ccccc2[nH]c1=O` reads 2.22 µM; that for `O=C(c1c[nH]c(C(=O)C(Cl)(Cl)Cl)c1)c1ccccc1Cl`, 8.53 µM; that for `Oc1ccc2ccccc2c1/C=N/c1nccs1`, 6.59 µM.

Turning to `O=C1CC(c2ccccc2)CC(O)=C1C=NCCN1CCOCC1` (centres undefined), the EC50 was 6.42 µM.

With `C[C@]12CC[C@@H]3c4ccc(O)cc4CC[C@H]3[C@@H]1CC[C@@H]2OC(=O)CCC(=O)O`, the EC50 is 5.42 µM. The result for `Cc1ccsc1C(=O)Nc1nnc(-c2ccco2)o1` reads 9.27 µM.

In the case of `CCCCCCN1CC(C(=O)OCC)C(=O)C1=O` (centres undefined), the EC50 was 4.74 µM. The result for `O=C1C=CC2C(c3ccc4c(c3)OCO4)CC1N2Cc1ccccc1` (centres undefined) reads 6.04 µM; that for `COc1ccc(C(=O)On2c(-c3ccc(Br)cc3)nc3ccccc3c2=O)cc1`, 3.02 µM; that for `CCOC(=O)c1ccccc1N1C(=O)CSC1=S`, > 10 µM (inactive). The result for `COc1ccc(NC(=S)N2CCN(CCN=CC3=C(O)CC(c4ccccc4)CC3=O)CC2)cc1` (centres undefined) reads 7.32 µM; that for `O=C(Nc1scc(-c2ccc(F)cc2)c1C(=O)O)c1ccco1`, 3.15 µM. Consider `COc1ccc(CN2C(=O)/C(=C/c3ccncc3)SC2=S)cc1`, for which the EC50 was 6.07 µM. On to `Cc1ccc2nc(N3C(=O)C(O)=C(C(=O)c4ccco4)C3c3cccs3)sc2c1` (centres undefined), for which the EC50 was 6.68 µM. On to `CC1CCCCN1C(=S)Nc1ccc2nc3n(c(=O)c2c1)CCCCC3` (centres undefined), for which the half-maximal effective concentration (EC50) is 8.72 µM.

For `COc1c(Br)cc(Br)cc1/C=N/n1c(C)nnc1C`, the EC50 was > 10 µM (inactive). The result for `Cc1cccc(OC(=O)n2c(=S)oc3cc(Cl)ccc32)c1` reads 5.42 µM.

On to `NC(=S)N/N=C/c1coc2cc(Cl)ccc2c1=O`, for which the half-maximal effective concentration (EC50) is 4.87 µM. The result for `Cc1ccc(C(C2=C(O)CC(C)(C)CC2=O)C2C(=O)CC(C)(C)CC2=O)o1` (centres undefined) reads 6.35 µM.

Consider `COc1ccc(CNC(=O)C2CCN(c3nc(OC)nc(OC)n3)CC2)cc1`, for which the EC50 is > 10 µM (inactive).

As for `CCN1CCCC1CNC(=O)COc1cc(=O)n(C)c2ccccc12` (centres undefined), the EC50 is > 10 µM (inactive). Turning to `Cc1ccc(-c2ccc(/C=C3\C(=O)ON=C3c3ccccc3)o2)c([N+](=O)[O-])c1`, the concentration for a half-maximal effect (EC50) is 6.93 µM. To `O=C(CCl)c1ccc(Cc2ncc(C(F)(F)F)cc2Cl)s1` belongs 3.83 µM; to `CCc1nc(SCC(=O)c2ccc3c(c2)OCCO3)c2ccccc2n1`, > 10 µM (inactive); to `CC(=O)c1c(C)[nH]c(C(=O)OC2CCCCC2=O)c1C` (centres undefined), > 10 µM (inactive). The result for `Cc1cc(C=C2C(=O)N(C)C(=S)N(C)C2=O)c(C)n1-c1cccnc1` reads > 10 µM (inactive). The result for `O=C(c1ccc(F)cc1)C(CN1CCOCC1)c1ccccc1` (centres undefined) reads 1.12 µM.

Regarding `Fc1cccc2sc(Nc3nnc(-c4ccccc4)o3)nc12`, the EC50 was 3.02 µM. On to `Cn1c(SCC(=O)N2CCCc3ccccc32)nnc1-c1c[nH]c2ccccc12`, for which the EC50 was > 10 µM (inactive). In the case of `CC1=NN(Cc2ccccc2)C(=O)C1C(c1ccccc1)C(C#N)C#N` (centres undefined), the EC50 is > 10 µM (inactive).

Take `O=Cc1cc2ccccc2nc1SCc1ccc(Cl)cc1`: the EC50 was 8.27 µM.

For `O=C(Cn1nc(Cl)nc1Cl)c1cc2ccccc2oc1=O`, the EC50 is > 10 µM (inactive). The result for `Cc1cc(N=Cc2c(O)ccc3ccccc23)no1` reads 5.54 µM; that for `COc1ccc(-c2noc(CSc3nnc(-c4ccncc4)n3-c3ccc(F)cc3)n2)cc1OC`, > 10 µM (inactive); that for `CCC(=O)Nc1ccccc1Sc1ncnc2scc(-c3ccccc3)c12`, > 10 µM (inactive). The result for `O=C1c2ccccc2NC(c2ccc(Cl)cc2Cl)N1O` (centres undefined) reads 6.33 µM. In the case of `CCC1CCCCN1S(=O)(=O)c1ccc(S(=O)(=O)N(Cc2cccs2)C2CC2)cc1` (centres undefined), the EC50 was > 10 µM (inactive). The result for `Cc1ccnc(SCc2cc(=O)c(OC(=O)c3ccco3)co2)n1` reads 8.45 µM; that for `COc1ccccc1N(CN1CCCC1=O)C(=O)c1c(F)cccc1F`, > 10 µM (inactive); that for `Cc1nn(-c2c(Cl)cc(Cl)cc2Cl)c(=O)c2ccccc12`, 6.34 µM. For the compound `CCOC(=O)CS(=O)(=O)c1nc(-c2ccc(F)cc2)cc(C(F)(F)F)n1`, the EC50 is 5.71 µM. As to `CCCCSc1nc(O)c(C2OC(=O)c3c2ccc(OC)c3OC)c(=O)n1C` (centres undefined), the EC50 was 5.79 µM. Turning to `O=[N+]([O-])c1cc2oc3c(c2c(C=NCc2ccncc2)c1O)CCCC3`, the EC50 is 1.2 µM. The result for `CC1CCCCC1NC(=O)/C(C#N)=C/c1ccccc1F` (centres undefined) reads 7.11 µM; that for `N#Cc1c(-c2ccccc2)c(-c2ccccc2)nn(CC(=O)NNC(=O)Nc2ccccc2)c1=O`, > 10 µM (inactive). To `CCCC(=O)Nc1ccc(C(=O)NNC(=S)NC(=O)c2cccs2)cc1` belongs > 10 µM (inactive). The result for `CCc1c(C)c(C#N)c2nc3ccccc3n2c1Cl` reads > 10 µM (inactive); that for `CCOc1ccc(C(=O)C(CN2CCOCC2)c2ccccc2)cc1` (centres undefined), 7.92 µM.
